Holding throughout (format): functional, cell-based
One experiment concerns HCT-116. The experiment is described as follows: Cytotoxicity against human HCT116 cells assessed as growth inhibition after 72 hrs by MTT assay. Conditions: HCT-116, 72 h. The essentials:
(§1)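 MTT proliferation assay; cells exposed 72 h, first screened at 100 μM with ≥50% inhibition versus vehicle-treated cells counted active; active compounds then tested at various concentrations to derive IC50 (concentration giving 50% proliferation inhibition). Sunitinib positive control. Means ± SD of three separate experiments.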
(Tetrazolium assays rely on reduction of a dye to a coloured formazan, in cell work by metabolically active cells.)

The next experiment concerns MCF7. The experiment is described as follows: Cytotoxicity against human MCF7 cells assessed as growth inhibition after 72 hrs by MTT assay. The note with it: MCF7, 72 h. A digest of the protocol: as §1
The subject of a further experiment is A549. The experiment is described as follows: Cytotoxicity against human A549 cells assessed as growth inhibition after 72 hrs by MTT assay. The note with it: A549, 72 h. A digest of the protocol: as §1

The structures appear in SMILES notation. A value given as a limit tells only on which side of the number the result lay.

For orientation: IC50 means the midpoint of a concentration-inhibition curve. Turning to `O=C1Nc2ccc(Cl)cc2/C1=N/NC(=S)N1CCN(c2ccc([N+](=O)[O-])cc2)CC1`, the half-maximal inhibitory concentration (IC50) amounted to 12 µM in the experiment on HCT-116, 20.9 µM with MCF7 and 11.8 µM in the experiment with A549.

Turning to `O=C1Nc2ccc(Cl)cc2/C1=N/NC(=S)N1CCN(c2ccccc2[N+](=O)[O-])CC1`, the IC50 in the experiment on HCT-116 stood at 4.57 µM; in the experiment on MCF7, 7.49 µM; in the experiment with A549 it was 5.58 µM.

In the case of `O=C1Nc2ccccc2/C1=N/NC(=S)N1CCN(c2ccccc2)CC1`, the IC50 with HCT-116 worked out at 11.1 µM; in the experiment with MCF7 it was 24.9 µM; in the experiment on A549, 18.6 µM.

As to `O=C1Nc2ccc(Cl)cc2/C1=N/NC(=S)N1CCN(c2ccc(Cl)cc2)CC1`, the 50% inhibitory concentration (IC50) was found to be 5.39 µM with HCT-116, 13.1 µM in the experiment on MCF7 and 8.18 µM in the experiment with A549.

Turning to `O=C1Nc2ccccc2/C1=N/NC(=S)Nc1ccccc1`, the IC50 with HCT-116, in the experiment on MCF7 and in the experiment with A549 was greater than 100 µM each time.

Consider `O=C1Nc2ccc(Cl)cc2/C1=N/NC(=S)N1CCN(c2ccc(Cl)c(Cl)c2)CC1`, for which the figures for the IC50 in the experiment on HCT-116, with MCF7 and in the experiment with A549 were 5.82 µM, 10.8 µM and 7.95 µM, respectively.

As for `O=C1Nc2c(Br)cc(Br)cc2/C1=N/NC(=S)N1CCN(c2ccccc2)CC1`, the half-inhibitory concentration (IC50) turned out to be 6.32 µM with HCT-116, 11.6 µM with MCF7 and 6.11 µM in the experiment with A549.

Regarding `O=C1Nc2cccc(Cl)c2/C1=N/NC(=S)N1CCN(c2ccccc2)CC1`, the IC50 in the experiment with HCT-116 stood at 42.1 µM; in the experiment on MCF7, 52.1 µM; with A549, 55.9 µM.

Turning to `O=C1Nc2cccc(Br)c2/C1=N/NC(=S)N1CCN(c2ccccc2)CC1`, the IC50 worked out at 33.6 µM in the experiment on HCT-116, 40.7 µM in the experiment on MCF7 and 54 µM in the experiment on A549.

For the compound `O=C1Nc2ccc(F)cc2/C1=N/NC(=S)N1CCN(c2ccccc2)CC1`, the IC50 in the experiment with HCT-116 worked out at 12.3 µM; in the experiment with MCF7 it was 24.3 µM; with A549, 20.7 µM.

For the compound `COc1ccc(N2CCN(C(=S)N/N=C3\C(=O)Nc4ccc(Cl)cc43)CC2)cc1`, the IC50 in the experiment on HCT-116 came to 7.74 µM; in the experiment on MCF7, 13.8 µM; in the experiment with A549, 7.68 µM.

In the case of `COc1ccc2c(c1)/C(=N/NC(=S)N1CCN(c3ccccc3)CC1)C(=O)N2`, the 50% inhibitory concentration (IC50) in the experiment with HCT-116 came to 9.53 µM; in the experiment on MCF7, 14.4 µM; in the experiment with A549, 7.52 µM.

In the case of `Cc1ccc2c(c1)/C(=N/NC(=S)N1CCN(c3ccccc3)CC1)C(=O)N2`, the 50% inhibitory concentration (IC50) was found to be 9.48 µM in the experiment on HCT-116, 14.9 µM in the experiment with MCF7 and 9.88 µM in the experiment with A549.

With `O=C1Nc2ccc([N+](=O)[O-])cc2/C1=N/NC(=S)N1CCN(c2ccccc2)CC1`, the IC50 amounted to 15.1 µM in the experiment on HCT-116, 23.3 µM in the experiment on MCF7 and 17.9 µM in the experiment on A549.

Turning to `Cc1ccc(NC(=S)N/N=C2\C(=O)Nc3ccc(Cl)cc32)c(C)c1`, the concentration for half-maximal inhibition (IC50) in the experiment with HCT-116, with MCF7 and with A549 was greater than 100 µM throughout.

As for `O=C1Nc2cc(Br)ccc2/C1=N/NC(=S)N1CCN(c2ccccc2)CC1`, the IC50 with HCT-116 worked out at 14.5 µM; in the experiment on MCF7, 19.7 µM; in the experiment on A549, 15.8 µM.

Turning to `Cc1ccc(N2CCN(C(=S)N/N=C3\C(=O)Nc4ccc(Cl)cc43)CC2)c(C)c1`, the IC50 in the experiment on HCT-116 turned out to be 7.18 µM; in the experiment with MCF7, 10.8 µM; in the experiment with A549, 3.59 µM.

In the case of `Cc1ccc(N2CCN(C(=S)N/N=C3\C(=O)Nc4ccc(Cl)cc43)CC2)cc1`, the IC50 with HCT-116 was found to be 6.39 µM; in the experiment on MCF7 it was 17.1 µM; in the experiment with A549, 10.1 µM.

With `Cc1ccccc1N1CCN(C(=S)N/N=C2\C(=O)Nc3ccc(Cl)cc32)CC1`, the results for the IC50 in the experiment with HCT-116, with MCF7 and with A549 were 4.91 µM, 10.9 µM and 6.52 µM, respectively.

As to `O=C1Nc2ccc(Cl)cc2/C1=N/NC(=S)N1CCN(c2ccc(F)cc2F)CC1`, the IC50 with HCT-116 amounted to 5.89 µM; in the experiment with MCF7 it was 20.1 µM; in the experiment on A549, 11.4 µM.

As to `O=C1Nc2ccc(Cl)cc2/C1=N/NC(=S)Nc1ccccc1`, the IC50 with HCT-116 is 30.8 µM; with MCF7, 35 µM; in the experiment on A549, 33.1 µM.

`CCN(CC)CCNC(=O)c1c(C)[nH]c(/C=C2\C(=O)Nc3ccc(F)cc32)c1C` [SUNITINIB]: the IC50 in the experiment on HCT-116 turned out to be 4.71 µM; with MCF7 it was 6.29 µM; in the experiment on A549, 2.44 µM.

As to `O=C1Nc2cc(Cl)ccc2/C1=N/NC(=S)N1CCN(c2ccccc2)CC1`, the IC50 with HCT-116 is 17.9 µM; in the experiment with MCF7, 23 µM; with A549, 27.7 µM.

`O=C1Nc2ccc(Br)cc2/C1=N/NC(=S)N1CCN(c2ccccc2)CC1`: the IC50 in the experiment with HCT-116 stood at 10.4 µM; in the experiment with MCF7, 20.5 µM; with A549, 12.2 µM.

As to `O=C1Nc2ccc(Cl)cc2/C1=N/NC(=S)N1CCN(c2ccccc2Cl)CC1`, the results for the IC50 in the experiment on HCT-116, with MCF7 and with A549 were 4.91 µM, 11.7 µM and 7.92 µM, respectively.

For the compound `O=C1Nc2ccc(Cl)cc2/C1=N/NC(=S)N1CCN(c2ccc(F)cc2)CC1`, the IC50 in the experiment with HCT-116 came to 6.35 µM; in the experiment with MCF7, 12.3 µM; in the experiment on A549, 8.9 µM.

Turning to `O=C1Nc2ccc(Cl)cc2/C1=N/NC(=S)N1CCN(c2ccccc2F)CC1`, the IC50 with HCT-116 turned out to be 8.29 µM; with MCF7, 15.2 µM; in the experiment with A549 it was 10.5 µM.

For the compound `O=C1Nc2ccc(Cl)cc2/C1=N/NC(=S)N1CCN(c2ccccc2)CC1`, the IC50 came to 3.49 µM with HCT-116, 10.4 µM in the experiment on MCF7 and 7.34 µM in the experiment with A549.

(Values after ChEMBL document CHEMBL2380276, “Synthesis and antiproliferative evaluation of piperazine-1-carbothiohydrazide derivatives of indolin-2-one” (Bioorg Med Chem Lett, 2013).)
